Results taken from ChEMBL document CHEMBL1156229, “Pharmacophore development and application toward the identification of novel, small-molecule autotaxin inhibitors” (J Med Chem, 2010).

Tests used:
[1] = target: T1, Autotaxin (Homo sapiens, UniProt Q13822); experiment: Inhibition of human recombinant C-terminal FLAG-tagged autotaxin expressed in baculovirus-infected Sf9 cells assessed as FS-3 hydrolysis at 10 uM relative to control
Method in brief: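 Single-dose screen: inhibitor 10 μM final, purified recombinant human ATX 8.3 nM, FS-3 1 μM, fatty acid free BSA 30 μM in Tris pH 8 buffer (1 mM MgCl2, 1 mM CaCl2, 3 mM KCl, 140 mM NaCl), 37 °C. Fluorescence (ex 485/em 538) read every 2 min; percent activity vs vehicle after no-ATX subtraction at 1 h; mean ± SD of three wells.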

[2] = target: T1, Autotaxin; experiment: Inhibition of human recombinant C-terminal FLAG-tagged autotaxin expressed in baculovirus-infected Sf9 cells assessed as FS-3 hydrolysis
Method in brief: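 Dose response: final inhibitor 30, 10, 3, 1, 0.3, 0.1, 0.03 μM, plus 0.01 and 0.003 μM for some compounds; purified human ATX 8.3 nM, 1 μM FS-3, 30 μM fatty acid free BSA, Tris pH 8 buffer, 37 °C. Fluorescence ex 485/em 538 every 2 min; percent activity vs vehicle at 1 h after no-ATX background subtraction; mean of three wells.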

| SMILES | inhibition [1] [%] | IC50 [2] [µM] | IC50 ([2]; sf9) [µM] |
| --- | --- | --- | --- |
| O=C(Nc1cc(S(=O)(=O)O)cc2cc(S(=O)(=O)O)c(/N=N/c3cc(Nc4nc(O)nc(Nc5ccc(S(=O)(=O)O)cc5)n4)ccc3S(=O)(=O)O)c(O)c12)c1ccccc1 | 76 | 7.3 |  |
| Cc1ccc(/N=N/c2c(S(=O)(=O)O)cc3cc(NC(=O)Nc4ccc5c(O)c(/N=N/c6ccc7cc(S(=O)(=O)O)ccc7c6)c(S(=O)(=O)O)cc5c4)ccc3c2O)c(C)c1 | 67 | 18.6 |  |
| O=C(Nc1ccc2c(O)c(/N=N/c3ccccc3)c(S(=O)(=O)O)cc2c1)Nc1ccc2c(O)c(/N=N/c3ccc4cc(S(=O)(=O)O)ccc4c3)c(S(=O)(=O)O)cc2c1 | 61 | 19.1 |  |
| COc1cc(NC(=O)c2ccc(NC(=O)c3ccc(N)cc3)cc2)c(OC)cc1/N=N/c1cc(C)c(/N=N/c2cc(S(=O)(=O)O)c3cccc(S(=O)(=O)O)c3c2)cc1C | 53 | 7.6 |  |
| Nc1ccc2cc(S(=O)(=O)O)cc(O)c2c1/N=N/c1ccc(-c2ccc(/N=N/c3c(S(=O)(=O)O)cc4cc(S(=O)(=O)O)c(/N=N/c5ccc([N+](=O)[O-])cc5)c(N)c4c3O)cc2)cc1 | 57 | 17.4 |  |
| Cc1c(N)cc(S(=O)(=O)O)c(/N=N/c2ccc(-c3ccc(/N=N/c4c(S(=O)(=O)O)cc5cc(S(=O)(=O)O)c(/N=N/c6cccc([N+](=O)[O-])c6)c(N)c5c4O)cc3)cc2)c1N | 68 | 5.9 |  |
| COc1ccc(/C=N/NC(=O)C(=O)N/N=C/c2ccc(OC)c(S(=O)(=O)O)c2)cc1S(=O)(=O)O | 0 |  |  |
| O=C(O)c1cc(O)c(O)c(OC(=O)c2cc(O)c(O)c(O)c2CNc2ccc3cc(S(=O)(=O)O)cc(S(=O)(=O)O)c3c2)c1 | 2 |  |  |
| COc1cc(/N=N/c2ccc3cc(S(=O)(=O)O)cc(S(=O)(=O)O)c3c2)ccc1/N=N/c1ccc(NC(=O)c2ccc(NC(=O)c3ccccc3)cc2)cc1C | 77 | 1.7 |  |
| O=C(Nc1cc(O)ccc1Oc1cc(O)c(O)cc1S(=O)(=O)O)Nc1cc(O)ccc1Oc1cc(O)c(O)cc1S(=O)(=O)O | 0 |  |  |
| Cc1ccc(C(=O)Nc2ccc(S(=O)(=O)O)c3cc(S(=O)(=O)O)cc(S(=O)(=O)O)c23)cc1NC(=O)c1cccc(NC(=O)Nc2cccc(C(=O)Nc3cc(C(=O)Nc4ccc(S(=O)(=O)O)c5cc(S(=O)(=O)O)cc(S(=O)(=O)O)c45)ccc3C)c2)c1 | 27 |  |  |
| Cc1cc(/C(=C2C=C/C(=N\c3ccc(S(=O)(=O)O)cc3)C=C\2)c2ccc(Nc3ccc(S(=O)(=O)O)cc3)cc2)cc(S(=O)(=O)O)c1N | 55 | 8.7 |  |
| COc1cc(S(=O)(=O)O)ccc1/N=N/C(=N\Nc1ccc(S(=O)(=O)O)cc1OC)C(N)=O | -1 |  |  |
| O=C(O)c1ccccc1-c1c2cc/c(=N\c3ccccc3)cc-2oc2cc(Nc3ccc(S(=O)(=O)O)cc3)ccc12 | 27 |  |  |
| Cc1cc(-c2ccc(/N=N/c3c(N)c(S(=O)(=O)O)cc4cc(S(=O)(=O)O)ccc34)c(C)c2)ccc1/N=N/c1cc(S(=O)(=O)O)c2ccccc2c1N | 68 | 13.4 |  |
| Nc1c(/N=N/c2ccc(-c3ccc(/N=N/c4c(S(=O)(=O)O)cc5cc(S(=O)(=O)O)c(/N=N/c6ccccc6)c(O)c5c4N)cc3)cc2)ccc2c(S(=O)(=O)O)cccc12 | 75 | 2.42 |  |
| Nc1ccc2cc(S(=O)(=O)O)cc(O)c2c1/N=N/c1ccc(NC(=O)Nc2ccc(/N=N/c3c(N)ccc4cc(S(=O)(=O)O)cc(O)c34)c(S(=O)(=O)O)c2)cc1S(=O)(=O)O | 22 |  |  |

| SMILES | inhibition [1] [%] | IC50 [2] [µM] | IC50 ([2]; sf9) [µM] |
| --- | --- | --- | --- |
| N=C(N/N=C/c1ccccc1S(=O)(=O)O)C(=N)N/N=C/c1ccccc1S(=O)(=O)O | 5 |  |  |
| Cc1cc(C)c(/N=N/c2cc(C)c(/N=N/c3c(S(=O)(=O)O)cc4cc(Nc5ccccc5)ccc4c3O)cc2C)c(S(=O)(=O)O)c1 | 27 |  |  |
| O=C(N/N=C/c1ccccc1S(=O)(=O)O)C(=O)N/N=C/c1ccccc1S(=O)(=O)O | -2 |  |  |
| O=C(Nc1ccc(S(=O)(=O)c2ccc(NC(=O)Nc3ccc4cc(S(=O)(=O)O)ccc4c3)cc2)cc1)Nc1ccc2cc(S(=O)(=O)O)ccc2c1 | 43 |  |  |
| O=C(Nc1ccc2c(O)cc(S(=O)(=O)O)cc2c1)Nc1ccc2c(O)cc(S(=O)(=O)O)cc2c1 | 11 |  |  |
| Nc1c(S(=O)(=O)O)cc(Nc2cccc(S(=O)(=O)/C=C/S(=O)(=O)O)c2)c2c1C(=O)c1ccccc1C2=O | 43 |  |  |
| COc1cc(/N=N/c2cccc(S(=O)(=O)O)c2)ccc1NC(=O)Nc1ccc(/N=N/c2ccc(O)c(C(=O)O)c2)cc1 | 21 |  |  |
| O=C(Nc1cccc(C(=O)Nc2ccc3cc(S(=O)(=O)O)cc(S(=O)(=O)O)c3c2)c1)Nc1cccc(C(=O)Nc2ccc3cc(S(=O)(=O)O)cc(S(=O)(=O)O)c3c2)c1 | 29 |  |  |
| COc1cc(/N=N/c2ccc(/N=N/c3cc(S(=O)(=O)O)ccc3S(=O)(=O)O)c(C)c2)c(C)cc1/N=N/c1ccc(NC(=O)c2ccc(N)cc2)cc1C | 39 |  |  |
| O=S(=O)(O)c1ccc(/N=N/Nc2ccc(S(=O)(=O)O)cc2)cc1 | 1 |  |  |
| Nc1ccc(NC(=O)c2ccc(C(=O)Nc3ccc4c(O)cc(S(=O)(=O)O)cc4c3)cc2)cc1 | 20 |  |  |
| O=C(Nc1ccc2cc(S(=O)(=O)O)cc(S(=O)(=O)O)c2c1)Nc1ccc2cc(S(=O)(=O)O)cc(S(=O)(=O)O)c2c1 | 0 |  |  |
| Nc1ccc(C(=O)Nc2cccc(C(=O)Nc3ccc4c(O)c(/N=N/c5ccc(/N=N/c6ccc(S(=O)(=O)O)cc6)cc5)c(S(=O)(=O)O)cc4c3)c2)cc1 | 39 |  |  |
| Cc1cc(C(O)(c2ccc(Nc3ccccc3)cc2)c2ccc(Nc3ccc(S(=O)(=O)O)cc3)cc2)ccc1N (centres undefined) | 65 |  |  |
| CCOc1cc(-c2ccc(/N=N/c3c(S(=O)(=O)O)cc4ccc(N)cc4c3O)cc2)ccc1/N=N/c1c(S(=O)(=O)O)cc2ccc(N)cc2c1O | 39 |  |  |
| Cc1[nH]n(-c2cc(S(=O)(=O)O)ccc2O)c(=O)c1/N=N/c1c(NC(=O)c2ccc(N)cc2)ccc2cc(S(=O)(=O)O)ccc12 | 49 |  |  |
| O=C(Nc1ccccc1)C(=N/Nc1cc(S(=O)(=O)O)ccc1O)/N=N/c1cc(S(=O)(=O)O)ccc1O | 0 |  |  |

Results, then the molecule that gave them:

| inhibition [1] [%] | IC50 [2] [µM] | IC50 ([2]; sf9) [µM] | SMILES |
| --- | --- | --- | --- |
| 71 | 11.6 |  | Cc1ccccc1/N=N/c1c(S(=O)(=O)O)cc2cc(NC(=O)Nc3ccc4c(O)c(/N=N/c5ccc6cc(S(=O)(=O)O)ccc6c5)c(S(=O)(=O)O)cc4c3)ccc2c1O |
| 59 | 18.2 |  | COc1ccccc1/N=N/c1c(S(=O)(=O)O)cc2cc(NC(=O)Nc3ccc4c(O)c(/N=N/c5ccc(S(=O)(=O)O)cc5C)c(S(=O)(=O)O)cc4c3)ccc2c1O |
| 53 | 37.6 |  | COc1cc(/N=N/c2cc(S(=O)(=O)O)cc3cc(S(=O)(=O)O)cc(O)c23)c(C)cc1/N=N/c1c(S(=O)(=O)O)cc2cc(Nc3ccccc3)ccc2c1O |
| 1 |  |  | O=C(CC(C(=O)O)S(=O)(=O)O)Nc1ccc(S(=O)(=O)c2ccc(NC(=O)CC(C(=O)O)S(=O)(=O)O)cc2)cc1 (centres undefined) |
| 2 |  |  | COc1cc(/N=N/c2c(C)cc(C)cc2S(=O)(=O)O)c(C)cc1/N=N/c1c(S(=O)(=O)O)cc2cc(Nc3ccccc3)ccc2c1O |
| 61 |  | 7.8 | O=S(=O)(O)c1ccc(-c2c3nc(c(-c4ccc(S(=O)(=O)O)cc4)c4ccc([nH]4)c(-c4ccc(S(=O)(=O)O)cc4)c4ccc([nH]4)c(-c4ccc(S(=O)(=O)O)cc4)c4nc2C=C4)C=C3)cc1 [TETRAPHENYLPORPHINE TETRASULFONIC ACID] |
| 5 |  |  | O=C(N/N=C/c1ccc(O)c(S(=O)(=O)O)c1)C(=O)N/N=C/c1ccc(O)c(S(=O)(=O)O)c1 |
| 1 |  |  | O=S(=O)(O)c1ccccc1/C=N/NC(=S)N/N=C/c1ccccc1S(=O)(=O)O |
| 17 |  |  | CC(=O)Nc1ccc(/N=N/c2c(S(=O)(=O)O)cc3cc(NC(=O)Nc4ccc5c(O)c(/N=N/c6ccccc6)c(S(=O)(=O)O)cc5c4)ccc3c2O)cc1 |
| 51 | 12.6 |  | Nc1c(S(=O)(=O)O)cc2cc(S(=O)(=O)O)ccc2c1/N=N/c1ccc(-c2ccc(/N=N/c3c(N)c(S(=O)(=O)O)cc4cc(S(=O)(=O)O)ccc34)c(S(=O)(=O)O)c2)cc1 |
| 65 | 15.5 |  | Cc1ccc(C)c(/N=N/c2c(S(=O)(=O)O)cc3cc(NC(=O)Nc4ccc5c(O)c(/N=N/c6ccc7cc(S(=O)(=O)O)ccc7c6)c(S(=O)(=O)O)cc5c4)ccc3c2O)c1 |
| 29 |  |  | CC(=O)Nc1cc(S(=O)(=O)O)cc2cc(S(=O)(=O)O)c(/N=N/c3ccc(C(=O)Nc4ccc5cc(S(=O)(=O)O)ccc5c4)cc3)c(O)c12 |
| 17 |  |  | CC(=O)Nc1cc(S(=O)(=O)O)cc2cc(S(=O)(=O)O)c(/N=N/c3ccc(C(=O)Nc4ccc(S(=O)(=O)O)cc4)cc3)c(O)c12 |
| 8 |  |  | CCCCc1ccc(Nc2ccc(Nc3ccc(CCCC)cc3S(=O)(=O)O)c3c2C(=O)c2ccccc2C3=O)c(S(=O)(=O)O)c1 |
| 4 |  |  | Cc1ccc(Nc2cccc3c2C(=O)c2cccc(Nc4ccc(C)c(S(=O)(=O)O)c4)c2C3=O)cc1S(=O)(=O)O |
| 6 |  |  | Cc1ccc(C(=O)Nc2ccc(S(=O)(=O)[O-])c3cc(S(=O)(=O)O)cc(S(=O)(=O)[O-])c23)cc1NC(=O)c1cccc(NC(=O)Nc2cccc(C(=O)Nc3cc(C(=O)Nc4ccc(S(=O)(=O)O)c5cc(S(=O)(=O)O)cc(S(=O)(=O)O)c45)ccc3C)c2)c1.Cc1ccc(C)c2c1c(NCCCCCCNc1cc(C)[n+](C)c3c(C)ccc(C)c13)cc(C)[n+]2C |
| 2 |  |  | COc1ccc(/C=N/NC(=O)N/N=C/c2ccc(OC)c(S(=O)(=O)O)c2)cc1S(=O)(=O)O |
| 36 |  |  | O=C(Nc1ccc2c(O)cc(S(=O)(=O)O)cc2c1)Nc1ccc2c(O)c(/N=N/c3ccc4cc(S(=O)(=O)O)ccc4c3)c(S(=O)(=O)O)cc2c1 |
| 8 |  |  | O=C1Nc2ccc(S(=O)(=O)O)cc2/C1=N/Nc1ccccc1[N+](=O)[O-] |
